Assay results: ChEMBL document CHEMBL3259545, “Novel pyrrolobenzoxaboroles: design, synthesis, and biological evaluation against Trypanosoma brucei” (Eur J Med Chem, 2014)
Values after ≈ are worked out from the molar mass of the structure shown. Active and inactive are the calls of the source. No cut-off for these calls is given here.

How the values were obtained:
[1] = system: L929; assay: Cytotoxicity against mouse L929 cells assessed as cell viability after 72 hrs by alamar blue assay; type: cell-based; settings: L929, 72 h
Procedure, shortened: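 L929 mouse fibroblasts grown in DMEM with 10% FBS and 1% penicillin/streptomycin, kept sub-confluent. Seeded from a 1 × 10⁴/mL suspension, attached overnight, then medium renewed and DMSO-diluted compounds added. Incubated 72 h at 37 °C, 5% CO₂. Resazurin added for another 3–4 h, fluorescence read at ex 544/em 590 nm.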

[2] = system: Trypanosoma brucei brucei; assay: Antitrypanosomal activity against Trypanosoma brucei brucei 427 after 72 hrs by alamar blue assay; type: functional, organism-based; settings: Trypanosoma brucei, 427, 72 h
Procedure, shortened: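 Bloodstream T. b. brucei 427 kept in log phase in HMI-9 with 10% FBS, 10% Serum Plus and penicillin/streptomycin, subcultured every 2–3 days. Final density 1.0 × 10⁵/mL with 0.4% DMSO, exposed to serially diluted compounds for 72 h at 37 °C, 5% CO₂. Resazurin added for another 2–4 h, fluorescence read at ex 544/em 590 nm. IC50 from sigmoidal fits of triplicate points.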

[3] = system: Trypanosoma brucei brucei; assay: Trypanocidal activity against bloodstream stage of Trypanosoma brucei brucei infected in acute BALB/c mouse assessed as animal survival rate at 50 mg/kg, ip bid administered for 5 days initiated 24 hrs post infection; type: functional; settings: route intraperitoneal
Procedure, shortened: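 Female BALB/c mice infected i.p. with 600 T. b. brucei 221 bloodstream parasites; from 24 h post-infection, dosed 50 mg/kg i.p. twice daily for 5 days in 5% ethanol/45% sterile deionized water/50% PEG400. Parasitaemia was checked on trypan-blue-stained tail-vein blood smears every other day for 10 days, then weekly; survival was followed to day 30.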

[4] = system: Trypanosoma brucei brucei; assay: Trypanocidal activity against bloodstream stage of Trypanosoma brucei brucei infected in acute BALB/c mouse assessed as clearance of blood parasite on day 30 at 50 mg/kg, ip bid administered for 5 days initiated 24 hrs post infection; type: functional; settings: route intraperitoneal
Procedure, shortened: (§1)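 Female BALB/c mice infected i.p. with 600 T. b. brucei 221 parasites. Starting 24 h after infection, compounds were given i.p. at 50 mg/kg twice daily for 5 days, in 5% ethanol/45% water/50% PEG400. Untreated mice served as controls. Parasitemia was checked by trypan-blue-stained tail-vein blood smears every other day for ten days, then weekly, with survival followed to day 30.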

[5] = system: Trypanosoma brucei brucei; assay: Trypanocidal activity against bloodstream stage of Trypanosoma brucei brucei infected in acute BALB/c mouse assessed as extension of animal survival at 50 mg/kg, ip bid administered for 5 days initiated 24 hrs post infection; type: functional, organism-based; parameters: dose 50 mg/kg; procedure, shortened: as §1

Structure (SMILES)	IC50 [1] [µg/mL]	IC50 [2] [µg/mL]	survival at 50 mg/kg [3] [%]	Activity [4] [%]	Activity [5]
COc1cc(C(=O)c2ccn(-c3ccc4c(c3)B(O)OC4)c2)cc(OC)c1OC	1.15 (≈ 2.92 µM)	0.16 (≈ 0.407 µM)	–	–	–
OB1OCc2ccc(-n3cccc3Sc3ccccc3Cl)cc21	> 10	2.89 (≈ 8.46 µM)	–	–	–
NCc1ccc(C(=O)c2ccn(-c3ccc4c(c3)B(O)OC4)c2)cc1	> 10	0.18 (≈ 0.542 µM)	–	–	–
O=C(CCCN1C(=O)c2ccccc2C1=O)c1ccn(-c2ccc3c(c2)B(O)OC3)c1	> 10	0.72 (≈ 1.74 µM)	–	–	–
O=C(c1ccc(Cl)cc1)c1ccn(-c2ccc3c(c2)B(O)OC3)c1	> 10	0.21 (≈ 0.622 µM)	–	–	–
OB1OCc2ccc(-n3cc(Sc4ccccc4O)c4ccccc43)cc21	> 10	> 5	–	–	–
O=C(c1ccn(-c2ccc3c(c2)B(O)OC3)c1)c1ccc(Cl)cc1Cl	> 10	1.12 (≈ 3.01 µM)	–	–	–
Cc1ccccc1C(=O)c1ccn(-c2ccc3c(c2)B(O)OC3)c1	> 10	0.56 (≈ 1.77 µM)	–	–	–
OB1OCc2ccc(-n3cc(Sc4cccc(Cl)c4)c4ccccc43)cc21	> 10	> 5	–	–	–
COc1ccc([S+]([O-])c2cn(-c3ccc4c(c3)B(O)OC4)c3ccccc23)cc1 (configuration not stated)	> 10	1.56 (≈ 3.87 µM)	–	–	–
CCCNC(=O)c1cccn1-c1ccc2c(c1)B(O)OC2	> 10	3.21 (≈ 11.3 µM)	–	–	–
O=[N+]([O-])c1ccc(Sc2cn(-c3ccc4c(c3)B(O)OC4)c3ccccc23)cc1	> 10	> 5	–	–	–
O=C(c1ccc(F)cc1)c1ccn(-c2ccc3c(c2)B(O)OC3)c1	> 10	0.16 (≈ 0.498 µM)	–	–	–
COc1ccc(Sc2cn(-c3ccc4c(c3)B(O)OC4)c3ccccc23)cc1	> 10	> 5	–	–	–
OB1OCc2ccc(-n3cc(Sc4ccc5ccccc5c4)c4ccccc43)cc21	> 10	> 5	–	–	–
Nc1ccc(C(=O)c2ccn(-c3ccc4c(c3)B(O)OC4)c2)cc1	3.9 (≈ 12.3 µM)	0.03 (≈ 0.0943 µM)	100	100	–
COc1ccc(C(=O)c2ccn(-c3ccc4c(c3)B(O)OC4)c2)cc1	> 10	0.11 (≈ 0.33 µM)	–	–	–
O=C(c1ccc(Cl)cc1Cl)c1cccn1-c1ccc2c(c1)B(O)OC2	> 10	1.43 (≈ 3.84 µM)	–	–	–
OB1OCc2ccc(-n3cc(Sc4ccc(Cl)cc4)c4ccccc43)cc21	> 10	> 5	–	–	–
COc1ccc(S(=O)(=O)c2cn(-c3ccc4c(c3)B(O)OC4)c3ccccc23)cc1	> 10	> 5	–	–	–
CCNC(=O)c1cccn1-c1ccc2c(c1)B(O)OC2	> 10	1.85 (≈ 6.85 µM)	–	–	–

Structure (SMILES)	IC50 [1] [µg/mL]	IC50 [2] [µg/mL]	survival at 50 mg/kg [3] [%]	Activity [4] [%]	Activity [5]
O=C(NCCc1ccccc1)c1cccn1-c1ccc2c(c1)B(O)OC2	> 10	0.68 (≈ 1.96 µM)	–	–	–
Cc1ccc(C(=O)c2ccn(-c3ccc4c(c3)B(O)OC4)c2)cc1	> 10	0.08 (≈ 0.252 µM)	–	–	–
OB1OCc2ccc(-n3cc(Sc4ccc(Cl)c(Cl)c4)c4ccccc43)cc21	> 10	> 5	–	–	–
O=C(c1ccc(CO)cc1)c1ccn(-c2ccc3c(c2)B(O)OC3)c1	9.31 (≈ 27.9 µM)	0.04 (≈ 0.12 µM)	–	–	–
O=C(c1ccc(F)cc1)c1cccn1-c1ccc2c(c1)B(O)OC2	> 10	0.4 (≈ 1.25 µM)	–	–	–
CCCCCC(=O)c1ccn(-c2ccc3c(c2)B(O)OC3)c1	> 10	0.09 (≈ 0.303 µM)	–	–	–
CC(=O)OCc1ccc(C(=O)c2ccn(-c3ccc4c(c3)B(O)OC4)c2)cc1	10 (≈ 26.7 µM)	0.03 (≈ 0.08 µM)	–	–	–
CCCC(=O)c1ccn(-c2ccc3c(c2)B(O)OC3)c1	> 10	0.11 (≈ 0.409 µM)	–	–	–
OB1OCc2ccc(-n3cc(Sc4ccc(O)cc4)c4ccccc43)cc21	> 10	> 5	–	–	–
Cc1ccc(C(=O)c2ccn(-c3ccc4c(c3)B(O)OC4)c2)s1	> 10	0.07 (≈ 0.217 µM)	100	100	–
OB1OCc2ccc(-n3cccc3)cc21	> 10	1.98 (≈ 9.95 µM)	–	–	–
O=C(c1ccccc1)c1cccn1-c1ccc2c(c1)B(O)OC2	> 10	0.34 (≈ 1.12 µM)	–	–	–
O=C(O)c1cccn1-c1ccc2c(c1)B(O)OC2	> 10	0.13 (≈ 0.535 µM)	–	–	–
COc1ccc(CNC(=O)c2cccn2-c2ccc3c(c2)B(O)OC3)cc1	> 10	0.7 (≈ 1.93 µM)	–	–	–
O=C(c1ccn(-c2ccc3c(c2)B(O)OC3)c1)c1cccs1	> 10	0.08 (≈ 0.259 µM)	–	–	–
OB1OCc2ccc(-n3ccc(Cc4ccccc4)c3)cc21	> 10	2.17 (≈ 7.5 µM)	–	–	–
OB1OCc2ccc(-n3ccc4ccccc43)cc21	> 10	> 5	–	–	–
O=C(NCc1ccccc1)c1cccn1-c1ccc2c(c1)B(O)OC2	> 10	0.8 (≈ 2.41 µM)	–	–	–
Cc1ccsc1C(=O)c1ccn(-c2ccc3c(c2)B(O)OC3)c1	> 10	0.11 (≈ 0.34 µM)	–	–	–
CCc1ccc(C(=O)c2ccn(-c3ccc4c(c3)B(O)OC4)c2)cc1	> 10	0.07 (≈ 0.211 µM)	–	–	Active
OB1OCc2ccc(-n3cccc3Sc3ccc(Cl)c(Cl)c3)cc21	> 10	> 5	–	–	–

Structure (SMILES)	IC50 [1] [µg/mL]	IC50 [2] [µg/mL]	survival at 50 mg/kg [3] [%]	Activity [4] [%]	Activity [5]
O=C(c1ccn(-c2ccc3c(c2)B(O)OC3)c1)C1CCCCC1	> 10	0.13 (≈ 0.42 µM)	–	–	–
OB1OCc2ccc(-n3cc(Sc4ccc(F)cc4)c4ccccc43)cc21	> 10	> 5	–	–	–
COc1ccccc1C(=O)c1ccn(-c2ccc3c(c2)B(O)OC3)c1	> 10	0.17 (≈ 0.51 µM)	–	–	–
O=C(NC1CCCCC1)c1cccn1-c1ccc2c(c1)B(O)OC2	> 10	2.85 (≈ 8.79 µM)	–	–	–
O=C(c1ccccc1)c1ccn(-c2ccccc2)c1	> 10	> 5	–	–	–
O=C(c1ccccc1)c1ccn(-c2ccc3c(c2)B(O)OC3)c1	> 10	0.09 (≈ 0.297 µM)	100	100	–
CC(=O)c1cccn1-c1ccc2c(c1)B(O)OC2	> 10	0.69 (≈ 2.86 µM)	–	–	–
O=C(c1ccn(-c2ccc3c(c2)B(O)OC3)c1)c1ccccc1Cl	> 10	0.28 (≈ 0.829 µM)	–	–	–
O=C(CCc1ccccc1)c1ccn(-c2ccc3c(c2)B(O)OC3)c1	> 10	0.19 (≈ 0.574 µM)	–	–	–
CNC(=O)c1cccn1-c1ccc2c(c1)B(O)OC2	> 10	0.86 (≈ 3.36 µM)	–	–	–
OB1OCc2ccc(-n3cccc3Sc3ccc(Cl)cc3)cc21	> 10	1.16 (≈ 3.4 µM)	–	–	–
CC(=O)c1ccn(-c2ccc3c(c2)B(O)OC3)c1	> 10	0.56 (≈ 2.32 µM)	–	–	–
NCCCC(=O)c1ccn(-c2ccc3c(c2)B(O)OC3)c1	> 10	4.02 (≈ 14.1 µM)	–	–	–
O=C(c1ccc(O)cc1)c1ccn(-c2ccc3c(c2)B(O)OC3)c1	> 10	0.06 (≈ 0.188 µM)	–	–	Active
O=C(Cc1ccccc1)c1ccn(-c2ccc3c(c2)B(O)OC3)c1	> 10	0.29 (≈ 0.914 µM)	–	–	–
O=C(c1ccn(-c2ccc3c(c2)B(O)OC3)c1)c1cccc2ccccc12	5.59 (≈ 15.8 µM)	0.4 (≈ 1.13 µM)	–	–	–
O=C(c1ccccc1)c1ccn(-c2ccc3c(c2)C(O)OC3)c1 (configuration not stated)	8.18 (≈ 26.8 µM)	> 5	–	–	–
O=C(c1ccccc1Cl)c1cccn1-c1ccc2c(c1)B(O)OC2	> 10	0.7 (≈ 2.07 µM)	–	–	–
Cc1cccc(C(=O)c2ccn(-c3ccc4c(c3)B(O)OC4)c2)c1	> 10	0.09 (≈ 0.284 µM)	–	–	–
O=C(c1cccc(Cl)c1)c1ccn(-c2ccc3c(c2)B(O)OC3)c1	> 10	0.35 (≈ 1.04 µM)	–	–	–
